Here are results for eight compounds from ChEMBL document CHEMBL2163260, “Synthesis and biological evaluation of antifungal derivatives of enfumafungin as orally bioavailable inhibitors of β-1,3-glucan synthase” (Bioorg Med Chem Lett, 2012).

The test system of data set [1] is Candida albicans. Nature of the data set: Antifungal activity against Candida albicans. Type of data set: functional.
Data set [2] concerns Candida albicans. Put plainly: Antifungal activity against Candida albicans MY1055 infected in DBA/2 mouse assessed as reduction in kidney fungal burden measured per gram of tissue at 12.5 mg/kg, ip bid for 2 days post infection measured after 4 days relative to sham-treated control. The data set is classed as functional. To be noted: route intraperitoneal. A digest of the protocol:
(§1)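 DBA/2 mice were given 3.0 × 10^4 CFU of C. albicans MY1055 iv into the lateral tail vein in 0.2 mL. Dosing ip or po, bid for 2 days, began 15–30 min after challenge, with a sham-treated control for each route and diluent. At day 4, paired kidneys (4–5 mice/group) were homogenized in saline, serially diluted and plated on SD agar (35 °C, 30–48 h). Mean CFU/g was compared with sham.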

In data set [3] the test system is Candida albicans. Nature of the data set: Antifungal activity against Candida albicans MY1055 infected in DBA/2 mouse assessed as reduction in kidney fungal burden measured per gram of tissue at 6.25 mg/kg, po bid for 2 days post infection measured after 4 days relative to sham-treated control. The data set is classed as functional. Summed up: as §1
A short description of data set [4]: Inhibition of Candida albicans beta-1,3-glucan synthase assessed as [3H]UDPG incorporation after 60 mins by scintillation counting. Summed up:
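C. albicans glucan synthase was incubated for 60 min at 22 °C in 50 mM HEPES pH 7.5 with 0.5 mM 3H-UDPG (6000–8000 dpm/nmol), 10% glycerol, 1.5 mg/mL BSA, 25 mM KF, 1 mM EDTA and GTP-γ-S. Enzyme was set to give 3–6 nmol incorporation. Compounds were added as threefold DMSO dilutions. The reaction was stopped with 20% TCA and chilled, and glucan was collected on GF/C filters, water-washed and scintillation counted.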

The test system of data set [5] is Candida albicans. Nature of the data set: Antifungal activity against Candida albicans MY1055 infected in DBA/2 mouse assessed as reduction in kidney fungal burden measured per gram of tissue at 25 mg/kg, po bid for 2 days post infection measured after 4 days relative to sham-treated control. Type of data set: functional. A digest of the protocol:
as §1

Data set [6] concerns Candida albicans. Put plainly: Antifungal activity against Candida albicans MY1055 infected in DBA/2 mouse assessed as reduction in kidney fungal burden measured per gram of tissue at 12.5 mg/kg, po bid for 2 days post infection measured after 4 days relative to sham-treated control. The data set is classed as functional. Summed up:
as §1

Data set [7] in a line: Oral bioavailability in mouse. Type of data set: ADME, organism-based. To be noted: in vivo.
A short description of data set [8]: Clearance in po dosed mouse. As to conditions: in vivo. Type of data set: ADME, organism-based.
The next data set concerns Mus musculus. Put plainly: Dose normalised AUC in po dosed mouse. The data set is classed as ADME, organism-based. As to conditions: in vivo.
For data set [9], the system named is Candida albicans. Put plainly: Antifungal activity against Candida albicans MY1055 after 24 hrs by NCCLS microdilution method. Type of data set: functional. To be noted: MY1055, 24 h. (Dilution methods test growth across graded concentrations, often in twofold steps.)
Data set [10] can be described thus: Inhibition of Candida albicans MY1055 beta-1,3-glucan synthase assessed as [3H]UDPG incorporation after 60 mins.

Each structure is given as a SMILES string. In brackets after ≈: the same amount, converted by molar mass.

As a reminder, the MIC is the smallest concentration in the dilution series that meets the test's criterion for growth inhibition. A high value points to a need for much substance. A word on the IC50: it is the concentration that gives 50% inhibition. Consider `CC(C)[C@@H](C)[C@@]1(C)CC[C@]2(C)[C@H]3CC[C@@H]4[C@@]5(COC[C@@]4(C)[C@@H](OC[C@@]4(C)CCCN4C)[C@H](n4ncnc4-c4ccncc4)C5)C3=CC[C@@]2(C)[C@@H]1C(=O)O`, for which, in the data set with Candida albicans [1], the minimum inhibitory concentration (MIC) stood at 0.125 µg/mL (≈ 0.172 µM). The deltalog10CFU is -1.8 in the data set with Candida albicans [2], -0.9 in the data set on Candida albicans [3], -2 in the data set with Candida albicans [5] and -1.4 with Candida albicans [6]. Besides, the IC50 in data set [4] came out at 0.0064 µg/mL (≈ 0.00879 µM).
Broadly, the bioavailability is the share of a dose that reaches the circulation, judged against a reference dose that is usually intravenous. With `CN[C@@](C)(CO[C@H]1[C@H](n2ncnc2-c2ccncc2)C[C@@]23COC[C@]1(C)[C@@H]2CC[C@H]1C3=CC[C@@]2(C)[C@H](C(=O)O)[C@@](C)([C@H](C)C(C)C)CC[C@]12C)C(C)(C)C`, the MIC with Candida albicans [1] was 0.03 µg/mL (≈ 0.0403 µM). The deltalog10CFU is listed as -4.37 in the data set with Candida albicans [2], -2.72 in the data set with Candida albicans [3], -4.25 with Candida albicans [5] and -3.88 with Candida albicans [6]. The compound further displayed a bioavailability in data set [7] of 42%. Moreover, the clearance in [8] was found to be 16 mL/min/kg. In the data set on Mus musculus, the AUC/dose stood at 0.62 µM·kg·h/mg. Also, the IC50 in data set [4] is 0.002 µg/mL (≈ 0.00269 µM).
For the compound `CC(C)[C@@H](C)[C@@]1(C)CC[C@]2(C)[C@H]3CC[C@@H]4[C@@]5(COC[C@@]4(C)[C@@H](OC[C@@]4(C)CCCN4)[C@H](n4ncnc4-c4ccncc4)C5)C3=CC[C@@]2(C)[C@@H]1C(=O)O`, 0.125 µg/mL (≈ 0.175 µM) was the least that counted as inhibitory in the data set with Candida albicans [1] (MIC). Also, the deltalog10CFU in the data set on Candida albicans [2] was -2.83; in the data set on Candida albicans [5], -2.16. Moreover, the bioavailability in [7] turned out to be 4.7%. In addition, the clearance in data set [8] stood at 19.2 mL/min/kg. The compound also yielded an AUC/dose in the data set on Mus musculus of 0.06 µM·kg·h/mg. In addition, the IC50 in data set [4] is 0.004 µg/mL (≈ 0.0056 µM).
Consider `CC(C)[C@@H](C)[C@@]1(C)CC[C@]2(C)[C@H]3CC[C@@H]4[C@@]5(COC[C@@]4(C)[C@@H](OC[C@H]4CCCN4C)[C@H](n4ncnc4-c4ccncc4)C5)C3=CC[C@@]2(C)[C@@H]1C(=O)O`, for which the MIC in the data set with Candida albicans [1] amounted to 0.5 µg/mL (≈ 0.7 µM). The deltalog10CFU was -1.84 with Candida albicans [2], -1.22 in the data set on Candida albicans [3], -1.14 with Candida albicans [5] and -0.9 in the data set with Candida albicans [6]. In data set [7], this compound had a bioavailability of 23%. This compound also yielded a clearance in data set [8] of 13.1 mL/min/kg. For the same compound, the AUC/dose in the data set on Mus musculus is 0.06 µM·kg·h/mg. For the same compound, the half-maximal inhibitory concentration (IC50) in [4] is 0.019 µg/mL (≈ 0.0266 µM).
In the data set with Candida albicans [1], `CC(C)[C@@H](C)[C@@]1(C)CC[C@]2(C)[C@H]3CC[C@@H]4[C@@]5(COC[C@@]4(C)[C@@H](OC[C@H]4CCCN4)[C@H](n4ncnc4-c4ccncc4)C5)C3=CC[C@@]2(C)[C@@H]1C(=O)O` returned an MIC of 0.5 µg/mL (≈ 0.714 µM). Moreover, the deltalog10CFU with Candida albicans [2] is on record as -1.69; with Candida albicans [3] it was -0.27; with Candida albicans [5] it was -2.09; with Candida albicans [6], -1.81. Also, the bioavailability in [7] was determined as 1.7%. In [8], the clearance was determined as 16.3 mL/min/kg. For the same compound, the AUC/dose with Mus musculus is 0.03 µM·kg·h/mg. Besides, in [4], the half-inhibitory concentration (IC50) is 0.022 µg/mL (≈ 0.0314 µM).
Regarding `CC(C)[C@@H](C)[C@@]1(C)CC[C@]2(C)[C@H]3CC[C@@H]4[C@@]5(COC[C@@]4(C)[C@@H](OC[C@@H]4CCCN4C)[C@H](n4ncnc4-c4ccncc4)C5)C3=CC[C@@]2(C)[C@@H]1C(=O)O`, the lowest concentration to inhibit growth against Candida albicans [1] (MIC) was 1 µg/mL (≈ 1.4 µM). Moreover, the IC50 in [4] worked out at 0.061 µg/mL (≈ 0.0854 µM).
In the case of `CC(C)[C@@H](C)[C@@]1(C)CC[C@]2(C)[C@H]3CC[C@@H]4[C@@]5(COC[C@@]4(C)[C@@H](OC[C@@H]4CCCN4)[C@H](n4ncnc4-c4ccncc4)C5)C3=CC[C@@]2(C)[C@@H]1C(=O)O`, 1 µg/mL (≈ 1.43 µM) was the least that counted as inhibitory in the data set with Candida albicans [1] (MIC). For the same compound, the deltalog10CFU with Candida albicans [2] is given as -2.18; in the data set with Candida albicans [3] it was -0.4; in the data set with Candida albicans [5] it was -1.32; in the data set with Candida albicans [6], -0.26. Moreover, the IC50 in data set [4] is 0.018 µg/mL (≈ 0.0257 µM).
Turning to `CC(=O)O[C@@H]1C[C@]23C4=CC[C@@]5(C)[C@H](C(=O)O)[C@@](C)([C@H](C)C(C)C)CC[C@]5(C)[C@H]4CC[C@H]2[C@@](C)(COC3O)[C@H]1O[C@@H]1O[C@H](CO)[C@@H](O)[C@H](O)[C@H]1O` (stereo not given in full) [ENFUMAFUNGIN], the MIC against Candida albicans [9] was determined as 0.2 µg/mL (≈ 0.282 µM). For the same compound, the IC50 in [10] is 0.05 µg/mL (≈ 0.0705 µM).
